Experimental data as given in ChEMBL document CHEMBL3227978, “Azetidine derivatives of tricyclic antidepressant agents” (J Med Chem, 1979).

Tests used:
[1] = Orientative acute toxicity in po dosed ICEM:CET (SPF Caw) mouse administered via gavage measured for 60 mins after drug dosing by Irwin's test; assay type: organism-based; conditions: ICEM:CET (SPF Caw), in vivo
Method in brief: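 Male ICEM:CET (SPF Caw) mice, 18-22 g. Oral gavage, suspended or dissolved in 0.5% Methocel at 0.1 mL/10 g body weight. Doses of at least 25, 50, 100, 200, 400 and 800 mg/kg, four animals per dose. Animals were observed closely for 60 min after dosing during Irwin's symptomatologic test, and an approximate LD50 was estimated.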

[2] = test system: Mus musculus; assay: Anticonvulsant activity in po dosed ICEM:CET (SPF Caw) mouse assessed as antagonism of pentylenetetrazole-induced flexor-extensor tonic convulsions administered via gavage 30 mins before pentylenetetrazole challenge; assay type: functional
Method in brief: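 Male mice, 18-22 g, dosed orally by gavage in 0.5% Methocel (0.1 mL/10 g), starting at a 50 mg/kg screening dose, then graded doses. Pentylenetetrazole 130 mg/kg ip given 30 min later. Ten mice per dose and for controls. Dose preventing flexor-extensor tonic convulsions in 50% of animals read from dose-response curves (ED50).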

[3] = test system: Mus musculus; assay: Antidepressant activity in po dosed ICEM:CET (SPF Caw) mouse assessed as antagonism of reserpine-induced blepharospasm administered via gavage 30 mins before reserpine challenge measured 1 hr after reserpine treatment; assay type: functional; conditions: Mus musculus, ICEM:CET(SPF Caw), po; read-out: ED50
Method in brief: (§1)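 Groups of ten male mice (18-22 g), fasted 9 h with water until 2 h pre-test. Oral gavage in 0.5% Methocel at doses below the 25 mg/kg screen, 30 min before reserpine 2.5 mg/kg ip. Blepharospasm scored blind at 1 h, rectal temperature at 4 h. ED50 estimated by eye-fit linear plots on semilogarithmic paper.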

[4] = test system: Mus musculus; assay: Antidepressant activity in po dosed ICEM:CET (SPF Caw) mouse assessed as antagonism of reserpine-induced hypothermia administered via gavage 30 mins before reserpine challenge measured 4 hrs after reserpine treatment; assay type: functional; method in brief: as §1
[5] = Mus musculus, ICEM:CET(SPF Caw), po, read-out: ED50

SMILES | LD50 at 1 h [1] | ED50 [2, 5] | ED50 [3] | ED50 [4, 5] | ED50 [2] | ED50 [4]
CN(C)C1CN(C2c3ccccc3CSc3ccc(Cl)cc32)C1 (configuration not stated) | 400 mg/kg | 50 mg/kg | > 25 mg/kg | > 25 mg/kg | – | –
COc1ccc2c(c1)C(N1CC(N(C)C)C1)c1ccccc1CO2 (configuration not stated) | 400 mg/kg | > 50 mg/kg | > 25 mg/kg | > 25 mg/kg | – | –
CN(C)CCC=C1c2ccccc2CCc2ccccc21.Cl [AMITRIPTYLINE HYDROCHLORIDE] | 100 mg/kg | 8 mg/kg | 1.3 mg/kg | 6.6 mg/kg | – | –
CN(CC(=O)c1ccccc1)C1CN(C2c3ccccc3CCc3ccccc32)C1 | > 800 mg/kg | 46.8 mg/kg | 15 mg/kg | > 25 mg/kg | – | –
CN(C)CCCN1c2ccccc2CCc2ccccc21.Cl [IMIPRAMINE HYDROCHLORIDE] | 200 mg/kg | 19.4 mg/kg | 1.6 mg/kg | 12.3 mg/kg | – | –
CNC1CN(C2c3ccccc3COc3ccccc32)C1.O=C(O)/C=C/C(=O)O (single isomer, unassigned; (+)) | 200 mg/kg | – | 1 mg/kg | – | 14 mg/kg | 4.9 mg/kg
CN(C)C1CN(C2c3ccccc3CCc3ccccc32)C1 | 400 mg/kg | 21.5 mg/kg | 7 mg/kg | 12.5 mg/kg | – | –
CNC1CN(C2c3ccccc3C3(CC3)c3ccccc32)C1 | 200 mg/kg | 18.5 mg/kg | 4.4 mg/kg | 11.4 mg/kg | – | –
OCCN1CCN(C2CN(C3c4ccccc4CCc4ccccc43)C2)CC1 | 400 mg/kg | 31 mg/kg | > 25 mg/kg | > 25 mg/kg | – | –
CNC1CCN(C2c3ccccc3CCc3ccccc32)C1 (configuration not stated) | 200 mg/kg | 45 mg/kg | > 25 mg/kg | > 25 mg/kg | – | –
CC(=O)N(C)C1CN(C2c3ccccc3CCc3ccccc32)C1 | 400 mg/kg | 28 mg/kg | > 25 mg/kg | > 25 mg/kg | – | –
CNCCN(C)C1c2ccccc2CCc2ccccc21 | 200 mg/kg | 18 mg/kg | > 25 mg/kg | > 25 mg/kg | – | –
CC(C)NC1CN(C2c3ccccc3COc3ccccc32)C1 (configuration not stated) | 200 mg/kg | 27 mg/kg | 3.9 mg/kg | 24.5 mg/kg | – | –
CNC1CN(C2c3ccccc3COc3ccc(OC)cc32)C1 (configuration not stated) | 200 mg/kg | 45.8 mg/kg | > 25 mg/kg | > 25 mg/kg | – | –
c1ccc2c(c1)CCc1ccccc1C2N1CC(n2ccnc2)C1 | 200 mg/kg | 17.7 mg/kg | > 25 mg/kg | > 25 mg/kg | – | –
CN(C)C1CN(C2c3ccccc3CSc3ccccc32)C1 (configuration not stated) | 400 mg/kg | 19 mg/kg | > 25 mg/kg | > 25 mg/kg | – | –
c1ccc2c(c1)CCc1ccccc1C2N1CC(NC2CCCCC2)C1 | 400 mg/kg | > 50 mg/kg | > 25 mg/kg | > 25 mg/kg | – | –
CN(C)C1CN(C2c3ccccc3CCc3ccc(Cl)cc32)C1 (configuration not stated) | 400 mg/kg | 29.9 mg/kg | 12.5 mg/kg | 8.6 mg/kg | – | –
NCC1CN(C2c3ccccc3CCc3ccccc32)C1 | 400 mg/kg | > 50 mg/kg | > 25 mg/kg | > 25 mg/kg | – | –
c1ccc2c(c1)CCc1ccccc1C2N1CC(N2CCOCC2)C1 | > 800 mg/kg | 46.9 mg/kg | 17 mg/kg | > 25 mg/kg | – | –
CNC1CN(C2c3ccccc3CCc3ccc(Cl)cc32)C1 (configuration not stated) | 400 mg/kg | 27.9 mg/kg | > 25 mg/kg | > 25 mg/kg | – | –
c1ccc(CNC2CN(C3c4ccccc4CCc4ccccc43)C2)cc1 | 800 mg/kg | > 50 mg/kg | 12 mg/kg | > 25 mg/kg | – | –
NC1CN(C2c3ccccc3CCc3ccccc32)C1 | 200 mg/kg | 17 mg/kg | 5 mg/kg | 12 mg/kg | – | –
CNC1CN(C2c3ccccc3CCc3ccccc32)C1 | 400 mg/kg | 13.4 mg/kg | 2.9 mg/kg | 7.3 mg/kg | – | –
CCNC1CN(C2c3ccccc3CCc3ccccc32)C1 | 200 mg/kg | 16.7 mg/kg | 10 mg/kg | 12.5 mg/kg | – | –
CCNC1CN(C2c3ccccc3COc3ccccc32)C1 (configuration not stated) | 200 mg/kg | 25.3 mg/kg | 4.8 mg/kg | 22.2 mg/kg | – | –
CNCC1CCN1C1c2ccccc2CCc2ccccc21 (configuration not stated) | > 800 mg/kg | > 50 mg/kg | > 25 mg/kg | > 25 mg/kg | – | –
CNC1(c2ccccc2)CN(C2c3ccccc3CCc3ccccc32)C1 | > 400 mg/kg | > 50 mg/kg | > 25 mg/kg | > 25 mg/kg | – | –
